Rows were chosen to be rich in hits. Some 9.8% of all compounds tested hit in one or more screens of this group.
m-calpain inh = blocks pig calpain II enzyme activity. purified calpain II, fluorogenic peptide substrate, 30 min. inhibition, % at 16 µM. 220,000 compounds, 0.37% hits;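 active means inhibition above about 50%, limit read from the data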
PMI activator = activators of human phosphomannose isomerase | purified human PMI, coupled resazurin fluorescence, 20 min; active compounds read high; 1 = vehicle control, 0 substrate-free wells | activation factor at 20 µM | 190,000 compounds, 0.005% hits | P34949;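 active means activation factor of 2 or more at 20 µM, relative to plate controls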
PMI act hi M6P = activators of human phosphomannose isomerase at near-saturating mannose 6-phosphate; coupled PMI enzyme assay, resazurin fluorescence, 20 min; active compounds read high; 1 = untreated enzyme, 0 = substrate-free blank; P34949; 190,000 compounds, 0.34% hits; activation factor at 20 µM;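 active means activation factor of 2 or more at 20 µM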
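Test system: human phosphomannose isomerase with PGI, G6PDH, diaphorase coupling enzymes; Amount: PMI at 15 ng/mL final; Reagent: Mannose-6-phosphate 1.0 mM (near-saturating) plus 0.22 mM NADP+; Timing: 20 min, room temperature; Technique: resorufin fluorescence at Ex 544/Em 590 nm; Dosing: 20 µM single dose.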
Rad51 HR inh = blocks human Rad51 in homologous recombination | Q06609 | hRad51 DNA strand exchange, fluorescence dequenching | inhibition, % at 10 µM | 200,000 compounds, 0.085% hits | AID 1385;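 active means inhibition above 40% at the single screening dose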
Target sequence (Q06609 whole entry, looked up): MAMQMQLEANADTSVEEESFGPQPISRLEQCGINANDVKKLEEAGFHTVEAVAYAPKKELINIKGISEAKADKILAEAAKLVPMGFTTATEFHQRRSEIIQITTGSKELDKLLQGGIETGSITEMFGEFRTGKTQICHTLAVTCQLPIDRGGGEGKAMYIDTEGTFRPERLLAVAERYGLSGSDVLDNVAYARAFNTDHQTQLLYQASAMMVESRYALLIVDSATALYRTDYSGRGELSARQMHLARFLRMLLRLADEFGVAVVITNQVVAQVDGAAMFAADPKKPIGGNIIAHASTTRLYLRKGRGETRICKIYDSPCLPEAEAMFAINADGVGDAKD
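Material: Human Rad51 nucleoprotein filaments preassembled on unlabelled ssDNA | Also added: Labelled 47-mer dsDNA for strand exchange | Dosing: Single dose, 10 µM final compound | Schedule: 30-min compound preincubation and 15-min exchange, both room temperature | Technique: Fluorescence dequenching at 485/520 nm | Measure: Percent inhibition relative to plate controls and blanks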
WT yeast gro inh = growth inhibition of WT yeast, mitochondrial fusion screen. mitochondrial fusion phenotypic screen, WT strain. inhibition, % at 10 µM. 190,000 compounds, 2.1% hits; in the data active means inhibition above about 58%; tested in S. cerevisiae
Lmaj promast = Leishmania major promastigote growth inhibition; Leishmania major promastigotes, resazurin fluorescence viability; inhibition, % at 10 µM; 200,000 compounds, 9% hits; in the data active means inhibition above about 50%;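 further: promastigotes grown with compound for 44 hours at 28 °C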
Numbers stand for hits; – = inactive; · = no result given.

SMILES | m-calpain inh | PMI activator | PMI act hi M6P | Rad51 HR inh | WT yeast gro inh | Lmaj promast
Cc1ccc(O)c(C(=O)/C=C/c2ccc3c(c2)OCCO3)c1 | – | – | – | – | 60 | –
CCOC(=O)N1CCC(NC(=O)C2CCN(C(=O)c3cc4sccc4n3CC)CC2)CC1 | – | · | · | · | · | ·
CCCN1Cc2cccc(C(=O)Nc3ccc4c(c3)OCCO4)c2C1=O | – | – | – | – | – | 68.8
O=C(c1csc(Nc2ccccc2Cl)n1)N1CCCC1 | – | – | – | · | 69 | –
CCC1(C)COC(C)(CC(=O)NNC(=O)Nc2ccccc2)OC1 (stereo not drawn) | – | – | – | – | – | –
N=C(N)c1ccc(O)cc1 | – | – | – | – | – | –
CC(C)Cn1c(N)c(C(=O)COC(=O)c2ccc([N+](=O)[O-])o2)c(=O)n(C)c1=O | – | – | – | – | – | 88
COCCCNCCOCCSc1ccc(Cl)cc1 | – | – | – | – | – | 98
Cc1ccc(C)c2sc(NC(=O)c3ccc(N4CCCCC4)c([N+](=O)[O-])c3)nc12 | – | – | – | – | – | 81
Nc1cc(Cl)nc(N/N=C/c2c(O)ccc3ccccc23)n1 | – | – | – | – | – | 91
O=C(/C=C1\NCC2c3ccccc3CCN2C1=O)c1ccccc1 (stereo not drawn) | – | – | 2.6 | – | – | –
CCOCCCN(C(=O)Cn1nnc(-c2ccc(C)o2)n1)C(C(=O)NCC1CCCO1)c1ccc(F)cc1 (stereo not drawn) | – | · | · | · | · | ·
CCOC(=O)C1C(=O)C=C(c2ccc(Br)cc2)CC1c1ccco1 (stereo not drawn) | – | – | – | – | 62 | –
O=c1cc(-c2ccccc2)nc(SCc2ccccc2F)[nH]1 | – | – | – | – | – | –
CC(=O)N(C)c1ccc(NC(=O)Nc2ccc(C)c(C)c2)cc1 | – | – | – | · | – | –
C=CCN(c1ccccc1Cl)S(=O)(=O)c1cccc(C(=O)NCCc2ccc(OC)cc2)c1 | – | – | – | – | – | 64
CCOC(=O)CSc1ccc2ccccc2n1 | – | – | – | – | – | –
c1ccc(Nc2cccc(Nc3ccccc3)c2)cc1 | – | – | – | · | 71 | –
CCOC(=O)COn1c(-c2cccc(Cl)c2)nc2ccc([N+](=O)[O-])cc21 | – | – | 2.1 | – | – | –
CCCCc1ccc(NC(=S)NCCc2ccc(F)cc2)cc1 | – | – | – | – | 68.4 | –
COc1cc(Nc2c3c(nc4ccccc24)CCCC3)cc(OC)c1OC | – | – | – | – | – | 66
COc1ccc(-n2cc(-c3ccccc3)c3c(NN4CCOCC4)ncnc32)cc1 | – | – | – | – | – | –
CN(Cc1cn(Cc2ccccc2)nc1-c1ccc2c(c1)OCO2)Cc1nccn1C | – | – | – | – | – | –
CCOc1ccc(N2C(=O)CN(CC(=O)OC)C2=S)cc1 | – | · | · | – | – | –
O=C(COc1cccnc1[N+](=O)[O-])Nc1cc(S(=O)(=O)N2CCCCC2)ccc1Cl | – | · | · | – | · | ·
SMILES | m-calpain inh | PMI activator | PMI act hi M6P | Rad51 HR inh | WT yeast gro inh | Lmaj promast
Cc1ccc(C(C(=O)NC2CCCCC2)N(C(=O)Cc2c[nH]c3ccccc23)c2ccccc2C)o1 (stereo not drawn) | – | – | – | – | – | –
O=C(/C=C/c1ccc([N+](=O)[O-])cc1)NCc1ccccn1 | – | – | – | · | – | –
COc1ccccc1NC(=O)N1CCN(Cc2ccc3c(c2)OCO3)CC1 | – | · | · | – | · | ·
Cc1ccc(CSc2nccc(-c3c(C)nc4ccccn34)n2)cc1 | – | · | · | – | · | ·
CCc1nnc(NC(=O)c2cccc(C(=O)Nc3nnc(CC)s3)n2)s1 | – | – | – | – | 63 | 99
Nc1nonc1N/N=C/c1c(O)ccc2ccccc12 | – | – | – | – | – | –
CCn1c(SCC(=O)Nc2nc(-c3ccc(C)cc3)cs2)nnc1-c1ccccc1 | – | – | – | – | – | –
O=C(c1ccccc1)c1ccc(N2CCCC2)cc1 | – | – | – | – | – | –
O=[N+]([O-])c1cc(S(=O)(=O)N2CCCC2)ccc1N/N=C/c1cccnc1 | – | – | – | · | – | 60
CCOc1ccc(/C=C/c2c([N+](=O)[O-])c(=O)n(C)c(=O)n2C)cc1 | – | – | – | – | – | 65
Cc1cc(C)nc(Nc2ncc(O)n2-c2ccccc2)n1 | – | – | – | – | 64.4 | –
CC(=O)N1CCc2cc(N=NC3=C(O)CC(C)(C)CC3=O)ccc21 | – | – | – | – | – | –
O=C(C[N+]1(CC#Cc2ccccc2)CCCCC1)c1ccc(Cl)cc1 | – | – | – | – | – | 52
COc1ccc(NC(=O)COC(=O)c2ccc(S(=O)(=O)N(C)c3ccccc3OC)cc2)cc1OC | – | – | – | – | – | –
Cc1nc(OCc2c(C)noc2C)c2ccccc2n1 | – | – | – | – | – | –
Cc1ccc(C)c(N2CCN(c3cnn(-c4nc5ccccc5s4)c(=O)c3Cl)CC2)c1 | – | – | – | – | – | –
COCCN1CCC(CNCc2cn[nH]c2-c2ccc(C)c(C)c2)C1 (stereo not drawn) | – | – | – | – | – | –
Cc1ccc(-c2cc(C(=O)N/N=C/c3c(C)nn(C)c3C)c3ccccc3n2)cc1C | – | – | – | – | – | 82
Cc1cccc(C(=O)O/N=C(\N)c2ccc(Br)cc2)c1 | – | – | – | – | – | –
C=CCOc1cccc(NC(=O)c2ccccc2SC)c1 | – | – | – | – | – | –
Cc1ccc2cn[nH]c2c1[N+](=O)[O-] | – | – | – | – | – | –
S=c1[nH]nc(COc2ccc(Cl)cc2)n1Cc1ccccc1 | – | – | – | – | – | –
NC(=O)c1cc(-c2ccccc2)sc1NC(=O)CN1CCCCC1 | – | – | – | – | – | –
Cc1ccc(NCc2n[nH]c(=S)n2Cc2ccccc2)cc1Cl | – | – | – | – | 67.4 | –
O=C(Cn1cnc([N+](=O)[O-])n1)N/N=C/c1ccc(O)cc1O | – | – | – | · | – | –
SMILES | m-calpain inh | PMI activator | PMI act hi M6P | Rad51 HR inh | WT yeast gro inh | Lmaj promast
O=C(Nc1nc2c(F)cc(F)cc2s1)C1CC(=O)N(Cc2ccco2)C1 (stereo not drawn) | – | · | · | – | · | ·
O=C(CCN1C(=O)/C(=C/c2ccc3c(c2)OCO3)SC1=S)Nc1ccccc1 | 58 | – | – | – | – | –
FC(F)Sc1nc2ccccc2[nH]1 | – | · | · | · | · | ·
CCOC(=O)c1c(C)n(C)c2ccc(OC(=O)c3ccc(N4C(=O)CCC4=O)cc3)cc12 | – | – | – | – | – | –
COC(=O)Cn1c(=N)n(CCN2CCCCC2)c2ccccc21 | – | – | – | – | – | –
CCCCn1c(=NC(=O)c2ccco2)c(C(=O)OCC)cc2c(=O)n3ccccc3nc21 | – | – | – | – | – | 51
O=C(c1ccccc1)c1ccc(N2CCNCC2)cc1 | – | – | – | – | – | 75.1
CC(C)(C)n1nnnc1C(c1cccnc1)N1CCN(C(=O)c2ccco2)CC1 (stereo not drawn) | – | – | – | – | – | 67.7
COc1ccc(/C=C(\C#N)C(=O)NCC(c2ccc(F)cc2)N2CCOCC2)cc1 (stereo not drawn) | – | · | · | – | · | ·
